Measurements reported in ChEMBL document CHEMBL4411269, “Required Immunoproteasome Subunit Inhibition Profile for Anti-Inflammatory Efficacy and Clinical Candidate KZR-616 ((2 S,3 R)- N-(( S)-3-(Cyclopent-1-en-1-yl)-1-(( R)-2-methyloxiran-2-yl)-1-oxopropan-2-yl)-3-hydroxy-3-(4-methoxyphenyl)-2-(( S)-2-(2-morpholinoacetamido)propanamido)propenamide)” (J Med Chem, 2018).
Converted amounts (≈) assume the structure as drawn.

What was measured:
[1] = molecular target: T1, Proteasome subunit beta type-8 (Homo sapiens, UniProt P28062); experiment: Inhibition of LMP7 in human MOLT4 cells by ELISA; assay type: cell-based
T1 sequence (P28062 whole entry): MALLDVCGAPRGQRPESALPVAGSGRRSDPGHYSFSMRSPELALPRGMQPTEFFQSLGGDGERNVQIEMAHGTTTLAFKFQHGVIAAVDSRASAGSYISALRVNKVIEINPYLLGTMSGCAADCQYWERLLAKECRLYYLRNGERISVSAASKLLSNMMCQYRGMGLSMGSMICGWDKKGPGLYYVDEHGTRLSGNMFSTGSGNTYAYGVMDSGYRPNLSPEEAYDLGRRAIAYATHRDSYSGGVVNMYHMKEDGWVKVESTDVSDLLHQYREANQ

[2] = molecular target: T2, Proteasome subunit beta type-5 (Mus musculus, UniProt O55234); experiment: Inhibition of 20S proteosome beta 5 in mouse A20 cells by ELISA; assay type: cell-based
T2 sequence (O55234 whole entry): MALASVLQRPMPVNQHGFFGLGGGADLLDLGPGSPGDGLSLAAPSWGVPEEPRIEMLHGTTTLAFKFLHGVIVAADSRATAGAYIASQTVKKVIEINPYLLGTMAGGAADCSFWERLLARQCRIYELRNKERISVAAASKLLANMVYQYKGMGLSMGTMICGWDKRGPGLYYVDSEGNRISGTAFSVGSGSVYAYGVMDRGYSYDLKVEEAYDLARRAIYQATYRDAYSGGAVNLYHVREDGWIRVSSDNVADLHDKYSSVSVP

[3] = molecular target: T3, Proteasome subunit beta type-10 (Homo sapiens, UniProt P40306); experiment: Inhibition of MECL1 in human MOLT4 cells by ELISA; assay type: cell-based
T3 sequence (P40306 whole entry): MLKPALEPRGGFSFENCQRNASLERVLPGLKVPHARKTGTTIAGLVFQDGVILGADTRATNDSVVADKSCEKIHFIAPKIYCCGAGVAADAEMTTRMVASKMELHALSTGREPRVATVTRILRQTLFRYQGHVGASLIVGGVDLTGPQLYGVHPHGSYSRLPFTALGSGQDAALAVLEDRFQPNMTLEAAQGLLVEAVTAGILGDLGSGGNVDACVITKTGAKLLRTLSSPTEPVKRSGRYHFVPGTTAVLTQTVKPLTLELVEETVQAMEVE

[4] = molecular target: T4, Proteasome subunit beta type-8 (Mus musculus, UniProt P28063); experiment: Inhibition of LMP7 in mouse A20 cells by ELISA; assay type: cell-based
T4 sequence (P28063 whole entry): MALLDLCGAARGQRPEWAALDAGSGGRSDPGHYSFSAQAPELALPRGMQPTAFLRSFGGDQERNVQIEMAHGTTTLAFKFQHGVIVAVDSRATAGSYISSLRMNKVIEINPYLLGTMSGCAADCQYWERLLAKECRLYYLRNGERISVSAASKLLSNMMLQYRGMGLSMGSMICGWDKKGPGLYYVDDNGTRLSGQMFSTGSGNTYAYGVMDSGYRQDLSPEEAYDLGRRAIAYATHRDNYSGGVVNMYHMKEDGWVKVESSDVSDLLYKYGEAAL
Procedure, shortened: (§1)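 Mouse A20 B-cell lymphoma cell lysate (1 mg/mL, hypotonic 20 mM Tris pH 8, 5 mM EDTA) treated with serially diluted compound for 1 h at 25 °C. Then 5 μM biotinylated active-site probe for 2 h at 25 °C, guanidine denaturation and streptavidin bead capture. Subunit-specific antibody and HRP chemiluminescence, signal normalized to protein, IC50 from percent activity versus DMSO controls.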

[5] = molecular target: T5, Proteasome Macropain subunit MB1 (Homo sapiens, UniProt P28074); experiment: Inhibition of 20S proteosome beta 5 in human MOLT4 cells by ELISA; assay type: cell-based
T5 sequence (P28074 whole entry): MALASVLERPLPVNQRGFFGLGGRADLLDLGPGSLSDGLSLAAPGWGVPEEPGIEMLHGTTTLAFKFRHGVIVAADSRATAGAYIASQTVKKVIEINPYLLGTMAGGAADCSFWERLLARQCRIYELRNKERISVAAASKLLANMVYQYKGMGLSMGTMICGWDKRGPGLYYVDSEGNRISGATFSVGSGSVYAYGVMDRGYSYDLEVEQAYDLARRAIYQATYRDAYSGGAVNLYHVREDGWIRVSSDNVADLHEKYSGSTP

[6] = molecular target: T6, Proteasome subunit beta type-9 (Mus musculus, UniProt P28076); experiment: Inhibition of LMP2 in mouse A20 cells by ELISA; assay type: cell-based; procedure, shortened: as §1
T6 sequence (P28076 whole entry): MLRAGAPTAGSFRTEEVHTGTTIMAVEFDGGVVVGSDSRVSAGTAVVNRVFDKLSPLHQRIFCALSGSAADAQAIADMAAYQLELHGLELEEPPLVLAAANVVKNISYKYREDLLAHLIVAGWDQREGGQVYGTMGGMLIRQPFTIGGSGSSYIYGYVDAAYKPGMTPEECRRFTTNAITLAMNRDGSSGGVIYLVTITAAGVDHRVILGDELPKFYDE

[7] = Solubility of the compound in phosphate buffer at pH 7.2 at 10 mg/ml after 24 hrs by HPLC-UV method; assay type: physicochemical
Procedure, shortened: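 Compound shaken at a target 10 mg/mL in 50 mM potassium phosphate buffer for 24 h at 25 °C, then centrifuged at 15 000 rpm for 15 min. Supernatant diluted 100-fold in DMSO and quantified by HPLC-UV (220/254/280 nm) against a three-level DMSO standard curve, in duplicate.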

[8] = molecular target: T7, Proteasome subunit beta type-9 (Homo sapiens, UniProt P28065); experiment: Inhibition of LMP2 in human MOLT4 cells by ELISA; assay type: cell-based
T7 sequence (P28065 whole entry): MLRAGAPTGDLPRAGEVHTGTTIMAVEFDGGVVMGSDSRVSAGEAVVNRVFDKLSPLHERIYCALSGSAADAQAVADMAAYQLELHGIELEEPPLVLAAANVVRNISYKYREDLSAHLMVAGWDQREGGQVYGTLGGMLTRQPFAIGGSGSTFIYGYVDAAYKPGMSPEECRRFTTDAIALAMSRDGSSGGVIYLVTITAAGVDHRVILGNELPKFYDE

[9] = Half life in Sprague-Dawley rat at 2 to 9 mg/kg, iv administered as bolus dose by LC/MS-MS analysis; assay type: ADME, organism-based; details: in vivo

Row | SMILES | IC50 [1] [nM] | IC50 [2] [nM] | IC50 [3] [nM] | IC50 [4] [nM] | IC50 [5] [nM] | IC50 [6] [nM] | solubility at 24 h [7] [µg/mL] | IC50 [8] [nM] | half-life [9] [min]
1 | CC1=C(C(=O)N[C@H](C)C(=O)N[C@@H](Cc2c[nH]c3ccccc23)C(=O)N[C@@H](Cc2ccccc2)C(=O)[C@@]2(C)CO2)Cc2ccccc21 | 39 | 1360 | > 25000 | 573 | 1670 | 4780 | 0.75 (≈ 1.21 µM) | 2210 | –
2 | CC(C)C[C@H](NC(=O)[C@H](CCc1ccccc1)NC(=O)CN1CCOCC1)C(=O)N[C@@H](Cc1ccccc1)C(=O)N[C@@H](CC(C)C)C(=O)[C@@]1(C)CO1 [CARFILZOMIB] | – | – | – | – | – | – | – | – | < 15
3 | COc1ccc(C[C@H](NC(=O)[C@@H](C)NC(=O)[C@H]2CC[C@H](O)CC2)C(=O)N[C@@H](CC2CCC2)C(=O)[C@@]2(C)CO2)cc1 | – | 6810 | – | 556 | – | – | 979 (≈ 1760 µM) | – | –
4 | COc1ccc(C[C@H](NC(=O)[C@@H](C)NC(=O)[C@H]2CC[C@H](O)CC2)C(=O)N[C@@H](Cc2ccccc2)C(=O)[C@@]2(C)CO2)cc1 | 23 | 507 | > 25000 | 262 | 782 | – | 240 (≈ 414 µM) | 3530 | –
5 | CC1=C(C(=O)N[C@@H](C)C(=O)N[C@@H](Cc2c[nH]c3ccccc23)C(=O)N[C@@H](Cc2ccccc2)C(=O)[C@@]2(C)CO2)Cc2ccccc21 | 38 | 47 | – | 50 | 54 | – | 1.85 (≈ 2.99 µM) | – | –
